Experimental data from ChEMBL document CHEMBL3102784, “Salicylanilide diethyl phosphates: synthesis, antimicrobial activity and cytotoxicity” (Bioorg Med Chem, 2014).
Converted amounts (≈) assume the structure as drawn. The source made the active and inactive calls. No cut-off for these calls is given here.

How the values were obtained:
Mycobacterium kansasii [1] = test: Antimycobacterial activity against Mycobacterium kansasii 6509/96 after 7 days; assay type: functional; settings: 6509/96, 168 h
How it was run: (§1)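 Micromethod MIC in Šula's semisynthetic medium at 37 °C. Compounds added in DMSO at 1000 down to 0.032 µmol/L. Isoniazid standard in sterile water at 0.5–250 µmol/L. Inocula: H37Rv 10^3, M. avium 10^5, M. kansasii 10^4. Read at 14 and 21 d, plus 7 d for M. kansasii.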

HepG2 = test: Cytotoxicity against human HepG2 cells after 24 hrs by CellTiter assay; assay type: cell-based; settings: HepG2, 24 h
How it was run: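 HepG2 cells (passage 27–33) in MEM with 10% FBS, L-glutamine and NEAA, seeded at 1×10^4 per well. Treated next day with compounds at 0.1–100 µM (or 0.1–25 µmol/L), triplicates, <1% DMSO, for 24 h at 37 °C, 5% CO2. MTS reagent added for 2 h, absorbance read at 490 nm. IC50 taken against untreated (100%) and 10% DMSO (0%) controls.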

Nakaseomyces glabratus = test: Antifungal activity against Candida glabrata 20/I at 500 micromol/L after 24 to 48 hrs by broth microdilution method; assay type: functional, organism-based
How it was run: (§2)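 Broth microdilution in RPMI 1640 with glutamine, fluconazole as reference. For yeasts, MIC is ≥80% growth reduction (IC80) versus control. For filamentous fungi, the value is expressed as IC50. Readings at 24 and 48 h.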

Pichia kudriavzevii [2] = test: Antifungal activity against Candida krusei E28 after 48 hrs by broth microdilution method; assay type: functional; settings: E28, 48 h; how it was run: as §2
Mycobacterium avium [3] = test: Antimycobacterial activity against isoniazid, rifampicin, ethambutol and ofloxacin-resistant Mycobacterium avium My 330/88 after 14 days; assay type: functional; settings: My 330/88, 336 h; how it was run: as §1
Trichosporon asahii [4] = test: Antifungal activity against Trichosporon asahii 1188 after 24 hrs by broth microdilution method; assay type: functional; settings: Trichosporon asahii, 1188, 24 h; how it was run: as §2
Aspergillus fumigatus [5] = test: Antifungal activity against Aspergillus fumigatus 231 after 48 hrs by broth microdilution method; assay type: functional; settings: Aspergillus fumigatus, 231, 48 h; how it was run: as §2
Lichtheimia corymbifera [6] = test: Antifungal activity against Absidia corymbifera 272 after 24 hrs by broth microdilution method; assay type: functional; settings: Lichtheimia corymbifera, 272, 24 h; how it was run: as §2
Trichosporon asahii [7] = test: Antifungal activity against Trichosporon asahii 1188 after 48 hrs by broth microdilution method; assay type: functional; settings: Trichosporon asahii, 1188, 48 h; how it was run: as §2
Pseudomonas aeruginosa = test: Antibacterial activity against Pseudomonas aeruginosa CCM 1961 at 500 micromol/L after 24 to 48 hrs by broth microdilution method; assay type: functional, organism-based
How it was run: (§3)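 Broth microdilution in Mueller–Hinton broth, compounds dissolved in DMSO, tested over a dilution series from 500 downward. MIC taken as ≥95% growth reduction (IC95) versus drug-free control. Benzylpenicillin comparator. Readings at 24 and 48 h.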

Mycobacterium kansasii [8] = test: Antimycobacterial activity against Mycobacterium kansasii My 235/80 after 14 days; assay type: functional; settings: My 235/80, 336 h; how it was run: as §1
[9] = tested on: Staphylococcus epidermidis; test: Antibacterial activity against Staphylococcus epidermidis H 6966/08 after 48 hrs by broth microdilution method; assay type: functional; settings: H 6966/08, 48 h; how it was run: as §3
Staphylococcus aureus [10] = test: Antibacterial activity against Staphylococcus aureus CCM 4516/08 after 48 hrs by broth microdilution method; assay type: functional; settings: CCM 4516/08, 48 h; how it was run: as §3
Enterococcus sp. = test: Antibacterial activity against Enterococcus sp. J 14365/08 at 500 micromol/L after 24 to 48 hrs by broth microdilution method; assay type: functional, organism-based; how it was run: as §3
Mycobacterium avium [11] = test: Antimycobacterial activity against isoniazid, rifampicin, ethambutol and ofloxacin-resistant Mycobacterium avium My 330/88 after 21 days; assay type: functional; settings: My 330/88, 504 h; how it was run: as §1
Klebsiella pneumoniae [12] = test: Antibacterial activity against ESBL-positive Klebsiella pneumoniae J 14368/08 at 500 micromol/L after 24 to 48 hrs by broth microdilution method; assay type: functional, organism-based; how it was run: as §3
Pichia kudriavzevii [13] = test: Antifungal activity against Candida krusei E28 after 24 hrs by broth microdilution method; assay type: functional; settings: E28, 24 h; how it was run: as §2
Mycobacterium kansasii [14] = test: Antimycobacterial activity against Mycobacterium kansasii My 235/80 after 7 days; assay type: functional; settings: My 235/80, 168 h; how it was run: as §1
[15] = tested on: Staphylococcus epidermidis; test: Antibacterial activity against Staphylococcus epidermidis H 6966/08 after 24 hrs by broth microdilution method; assay type: functional; settings: H 6966/08, 24 h; how it was run: as §3
Staphylococcus aureus [16] = test: Antibacterial activity against Staphylococcus aureus CCM 4516/08 after 24 hrs by broth microdilution method; assay type: functional; settings: CCM 4516/08, 24 h; how it was run: as §3
Candida tropicalis = test: Antifungal activity against Candida tropicalis 156 at 500 micromol/L after 24 to 48 hrs by broth microdilution method; assay type: functional, organism-based; how it was run: as §2
Mycobacterium kansasii [17] = test: Antimycobacterial activity against Mycobacterium kansasii My 235/80 after 21 days; assay type: functional; settings: My 235/80, 504 h; how it was run: as §1
[18] = tested on: Trichophyton mentagrophytes; test: Antifungal activity against Trichophyton mentagrophytes 445 after 120 hrs by broth microdilution method; assay type: functional; settings: Trichophyton mentagrophytes, 445, 120 h
How it was run: (§4)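 Filamentous dermatophyte tested by broth microdilution in RPMI 1640 with glutamine, fluconazole as reference. Value expressed as IC50 relative to growth control. Read at 72 and 120 h.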

Mycobacterium kansasii [19] = test: Antimycobacterial activity against Mycobacterium kansasii 6509/96 after 21 days; assay type: functional; settings: 6509/96, 504 h; how it was run: as §1
Staphylococcus aureus [20] = test: Antibacterial activity against methicillin-resistant Staphylococcus aureus H 5996/08 after 24 hrs by broth microdilution method; assay type: functional; settings: H 5996/08, 24 h; how it was run: as §3
[21] = tested on: Trichophyton mentagrophytes; test: Antifungal activity against Trichophyton mentagrophytes 445 after 72 hrs by broth microdilution method; assay type: functional; settings: Trichophyton mentagrophytes, 445, 72 h; how it was run: as §4
Escherichia coli = test: Antibacterial activity against Escherichia coli CCM 4517 at 500 micromol/L after 24 to 48 hrs by broth microdilution method; assay type: functional, organism-based; how it was run: as §3
Lichtheimia corymbifera [22] = test: Antifungal activity against Absidia corymbifera 272 after 48 hrs by broth microdilution method; assay type: functional; settings: Lichtheimia corymbifera, 272, 48 h; how it was run: as §2
Candida albicans [23] = test: Antifungal activity against Candida albicans ATCC 44859 after 48 hrs by broth microdilution method; assay type: functional; settings: ATCC 44859, 48 h; how it was run: as §2
Aspergillus fumigatus [24] = test: Antifungal activity against Aspergillus fumigatus 231 after 24 hrs by broth microdilution method; assay type: functional; settings: Aspergillus fumigatus, 231, 24 h; how it was run: as §2
[25] = tested on: Mycobacterium tuberculosis; test: Antimycobacterial activity against Mycobacterium tuberculosis H37Rv My 331/88 after 21 days; assay type: functional; settings: H37Rv My 331/88, 504 h; how it was run: as §1
Mycobacterium kansasii [26] = test: Antimycobacterial activity against Mycobacterium kansasii 6509/96 after 14 days; assay type: functional; settings: 6509/96, 336 h; how it was run: as §1
Staphylococcus aureus [27] = test: Antibacterial activity against methicillin-resistant Staphylococcus aureus H 5996/08 after 48 hrs by broth microdilution method; assay type: functional; settings: H 5996/08, 48 h; how it was run: as §3
Klebsiella pneumoniae [28] = test: Antibacterial activity against Klebsiella pneumoniae D 11750/08 at 500 micromol/L after 24 to 48 hrs by broth microdilution method; assay type: functional, organism-based; how it was run: as §3
[29] = tested on: Mycobacterium tuberculosis; test: Antimycobacterial activity against Mycobacterium tuberculosis H37Rv My 331/88 after 14 days; assay type: functional; settings: H37Rv My 331/88, 336 h; how it was run: as §1
Candida albicans [30] = test: Antifungal activity against Candida albicans ATCC 44859 after 24 hrs by broth microdilution method; assay type: functional; settings: ATCC 44859, 24 h; how it was run: as §2

Structure (SMILES) | MIC (Mycobacterium kansasii [1]) [µM] | IC50 (HepG2) [µM] | Activity (Nakaseomyces glabratus) | MIC80 (Pichia kudriavzevii [2]) [µM] | MIC (Mycobacterium avium [3]) [µM] | MIC80 (Trichosporon asahii [4]) [µM] | MIC50 (Aspergillus fumigatus [5]) [µM] | MIC50 (Lichtheimia corymbifera [6]) [µM] | MIC80 (Trichosporon asahii [7]) [µM] | Activity (Pseudomonas aeruginosa) | MIC (Mycobacterium kansasii [8]) [µM] | MIC95 [9] [µM] | MIC95 (Staphylococcus aureus [10]) [µM] | MIC (Mycobacterium avium [11]) [µM] | MIC (Mycobacterium kansasii [14]) [µM] | MIC (Mycobacterium kansasii [17]) [µM] | MIC (Mycobacterium kansasii [19]) [µM] | MIC [25] [µM] | MIC (Mycobacterium kansasii [26]) [µM] | MIC [29] [µM] | further results
CCOP(=O)(OCC)Oc1cc(Cl)ccc1C(=O)Nc1cccc(C(F)(F)F)c1 | 4 (≈ 1.81 µg/mL) | 3.85 | inactive | > 500 | 16 (≈ 7.23 µg/mL) | > 500 | > 500 | > 500 | > 500 | inactive | 4 (≈ 1.81 µg/mL) | 31.2 (≈ 14.1 µg/mL) | 62.5 (≈ 28.2 µg/mL) | 16 (≈ 7.23 µg/mL) | 2 (≈ 0.904 µg/mL) | 4 (≈ 1.81 µg/mL) | 8 (≈ 3.61 µg/mL) | 4 (≈ 1.81 µg/mL) | 8 (≈ 3.61 µg/mL) | 4 (≈ 1.81 µg/mL) | Activity (Enterococcus sp.): inactive; Activity (Klebsiella pneumoniae [12]): inactive; MIC80 (Pichia kudriavzevii [13]): > 500 µM; MIC95 [15]: 15.6 µM (≈ 7.06 µg/mL); MIC95 (Staphylococcus aureus [16]): 31.2 µM (≈ 14.1 µg/mL); Activity (Candida tropicalis): inactive; MIC50 [18]: 31.2 µM (≈ 14.1 µg/mL); MIC95 (Staphylococcus aureus [20]): 31.2 µM (≈ 14.1 µg/mL); MIC50 [21]: 31.2 µM (≈ 14.1 µg/mL); Activity (Escherichia coli): inactive; MIC50 (Lichtheimia corymbifera [22]): > 500 µM; MIC80 (Candida albicans [23]): > 500 µM; MIC50 (Aspergillus fumigatus [24]): > 500 µM; MIC95 (Staphylococcus aureus [27]): 62.5 µM (≈ 28.2 µg/mL); Activity (Klebsiella pneumoniae [28]): inactive; MIC80 (Candida albicans [30]): > 500 µM
Nc1ccc(C(=O)O)c(O)c1 [AMINOSALICYLIC ACID] | 32 (≈ 4.9 µg/mL) | – | – | – | 32 (≈ 4.9 µg/mL) | – | – | – | – | – | 1000 (≈ 153 µg/mL) | – | – | 125 (≈ 19.1 µg/mL) | 125 (≈ 19.1 µg/mL) | > 1000 | 500 (≈ 76.6 µg/mL) | 62.5 (≈ 9.57 µg/mL) | 125 (≈ 19.1 µg/mL) | 62.5 (≈ 9.57 µg/mL) | –
CCOP(=O)(OCC)Oc1ccc(Cl)cc1C(=O)Nc1ccc(F)cc1 | 16 (≈ 6.43 µg/mL) | 31.4 | inactive | > 500 | 62.5 (≈ 25.1 µg/mL) | > 500 | > 500 | > 500 | > 500 | inactive | 32 (≈ 12.9 µg/mL) | > 500 | 500 (≈ 201 µg/mL) | 62.5 (≈ 25.1 µg/mL) | 32 (≈ 12.9 µg/mL) | 32 (≈ 12.9 µg/mL) | 32 (≈ 12.9 µg/mL) | 16 (≈ 6.43 µg/mL) | 32 (≈ 12.9 µg/mL) | 8 (≈ 3.21 µg/mL) | Activity (Enterococcus sp.): inactive; Activity (Klebsiella pneumoniae [12]): inactive; MIC80 (Pichia kudriavzevii [13]): > 500 µM; MIC95 [15]: > 500 µM; MIC95 (Staphylococcus aureus [16]): 250 µM (≈ 100 µg/mL); Activity (Candida tropicalis): inactive; MIC50 [18]: > 500 µM; MIC95 (Staphylococcus aureus [20]): > 500 µM; MIC50 [21]: > 500 µM; Activity (Escherichia coli): inactive; MIC50 (Lichtheimia corymbifera [22]): > 500 µM; MIC80 (Candida albicans [23]): > 500 µM; MIC50 (Aspergillus fumigatus [24]): > 500 µM; MIC95 (Staphylococcus aureus [27]): > 500 µM; Activity (Klebsiella pneumoniae [28]): inactive; MIC80 (Candida albicans [30]): > 500 µM
